Assay type in all cases: cell-based, human
Experiment [1] relates to LNCaP expressing both wild-type and constitutively active AR splice variant AR-V7. Nature of the experiment: Cell viability. The note with it: LNCaP AR-V7, 96 hours, CellTiter Blue, XLfit. On the technique in general: Resazurin is reduced to fluorescent resorufin, in cell work by metabolically active cells.
For experiment [2], the system named is androgen-dependent LNCaP PC cells. Description: Cell viability. The note with it: Homo sapiens, 96 h.
Experiment [3] concerns castration-resistant PC-3 PC cells. Nature of the experiment: Cell viability. The note with it: Homo sapiens, 96 h.
The subject of experiment [4] is castration-resistant DU-145 PC cells. Description: Cell viability. The note with it: DU-145, 96 hours, CellTiter Blue.
For experiment [5], the system named is AR transcriptional activity. Nature of the experiment: AR luciferase reporter assay in LNCaP with R1881. The note with it: R1881 2.5nM, 8 hrs. Background: Reporter assays use an easily measured gene product as a stand-in for the process of interest.
Experiment [6] has as its system AR transcriptional activity. Nature of the experiment: AR luciferase reporter assay in LNCaP expressing AR-V7. The conditions noted are these: LNCaP stably expressing AR-V7, luciferase, 8 hrs.
A further experiment deals with PSA expression. Description: PSA expression by Western blot in LNCaP expressing AR-V7. The conditions noted are these: LNCaP stably expressing AR-V7, 10μM, 24 hrs. The method, boiled down:
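Cells were lysed in 1x SDS sample buffer (1 × 10^7 cells/ml) and boiled 5 min. PSA and AR levels were assessed by SDS-PAGE and Western blot.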

pIC50: −log10 of the molar value.

As for `O=C(c1cc(Cc2n[nH]c(=O)c3ccccc23)ccc1F)N1CCN(C(=O)C2CC2)CC1` [Olaparib, reference compound], the ED20 worked out at 7.3 µM in experiment [1] and 1.2 µM in experiment [4]. The results for the ED50 in experiment [1] and in experiment [4] were 61.9 µM and 7.4 µM, respectively. Moreover, the ED70 in experiment [1] was found to be 228.7 µM; in experiment [4], 22.0 µM. For the same compound, the ED90 in experiment [1] was 1835 µM; in experiment [4] it was 125.8 µM. For the same compound, the IC20 in experiment [2] (read-out: ED20) amounted to 700 nM; in experiment [3] (read-out: ED20), 900 nM. Also, the pIC50 in experiment [2] (read-out: ED50) was 4.69; in experiment [3] (read-out: ED50) it was 5.03. Further, the results for the IC70 in experiment [2] (read-out: ED70) and in experiment [3] (read-out: ED70) were 163 µM and 39 µM, respectively. For the same compound, the IC90 in experiment [2] (read-out: ED90) was 4.45 mM; in experiment [3] (read-out: ED90), 384 µM. Further, the “effect on R1881-mediated AR transcriptional activity” value in experiment [5] is “only weak inhibitory effects”. In experiment [6], the “effect on AR transcriptional activity” value is “negligible inhibitory effect”. Further, the “effect on PSA expression” value with PSA expression was “negligible inhibitory effect”.

The values above are taken from publication PMC6702078 (Biochemical pharmacology, 2019).
